Test results from ChEMBL document CHEMBL6083194, “Discovery and evaluation of 3-(2-isocyanobenzyl)-1H-indole derivatives as potential quorum sensing inhibitors for the control of Pseudomonas aeruginosa infections in vitro” (RSC Med Chem, 2024).
≈ marks a conversion by molar mass, not a printed value. Calls of active or inactive are those of the source. The rule behind the calls is not given here.

Legend:
Pseudomonas aeruginosa [1] = test: Inhibition of biofilm formation in Pseudomonas aeruginosa PAO1 at 25 ug/ml incubated for 24 hrs crystal violet staining based assay; assay type: functional
How it was run: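 PAO1 grown statically for 24 h in LB ± compound in 24-well plates. Planktonic cells removed; attached cells stained with 0.05% crystal violet, rinsed, dissolved in 95% ethanol, read at OD570. DMSO negative, resveratrol positive control; SD from three independent experiments.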

Pseudomonas aeruginosa [2] = test: Inhibition of biofilm formation in Pseudomonas aeruginosa PAO1 incubated for 24 hrs crystal violet staining based SEM assay; assay type: functional, organism-based
Pseudomonas aeruginosa [3] = test: Anti-virulence effect in Pseudomonas aeruginosa PAO1 assessed as inhibition of rhamnolipid production at 25 ug/ml; assay type: functional; set-up: scale not given: the % may be the effect or the level left; settings: dose 25 µg/ml
How it was run: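 PAO1 culture supernatant from growth with compound (6.25–25 μg mL−1) at 37 °C and 180 rpm, or with DMSO or RSV (25 μg mL−1) as controls. Orcinol assay: 100 μL sample plus 0.19% orcinol in 53% H2SO4, heated 30 min at 80 °C, cooled, read at 421 nm. At least three experiments in triplicate.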

Pseudomonas aeruginosa [4] = test: Anti-virulence effect in Pseudomonas aeruginosa PAO1 assessed as inhibition of pyocyanin production at 25 ug/ml; assay type: functional; set-up: scale not given: the % may be the effect or the level left; settings: dose 25 µg/ml
How it was run: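 Overnight PAO1 culture in LB at 37 °C, diluted to OD600 0.05 and subcultured 5–7 h to mid-log phase, then re-diluted to OD600 0.05. Grown 18 h at 37 °C and 200 rpm with compound (6.25, 12.5, 25 μg mL−1) or DMSO. Supernatant extracted into chloroform, back-extracted into 0.2 M HCl, read at 520 nm.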

Pseudomonas aeruginosa [5] = test: Inhibition of pyocyanin production in Pseudomonas aeruginosa PAO1 at 1/2 time MIC incubated for 18 hrs; assay type: functional
How it was run: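 Overnight PAO1 in LB diluted to OD600 = 0.05, subcultured 5–7 h to mid-log, rediluted to OD600 = 0.05. 5 mL with compound grown 18 h at 37 °C, 200 rpm. Supernatant extracted with 3 mL chloroform, back-extracted into 0.2 M HCl, absorbance at 520 nm.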

Pseudomonas aeruginosa [6] = test: Induction of biofilm eradication in Pseudomonas aeruginosa PAO1 at 25 ug/ml by crystal violet staining based assay; assay type: functional; settings: dose 25 µg/ml
How it was run: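 PAO1 biofilms grown overnight at 37 °C in LB in 24-well plates, washed with PBS, then fresh LB with compound added and grown overnight again. Washed, methanol-fixed, crystal violet stained, ethanol solubilised, read at OD570. DMSO negative, resveratrol positive control.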

Pseudomonas aeruginosa [7] = test: Anti-virulence effect in Pseudomonas aeruginosa PAO1 assessed as decrease in protease level at 25 ug/ml; assay type: functional; set-up: scale not given: the % may be the effect or the level left; settings: dose 25 µg/ml
How it was run: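 Overnight PAO1 culture diluted 1:100 into LB with compound (6.25–25 μg mL−1), grown at 37 °C and 180 rpm; DMSO and RSV (25 μg mL−1) as controls. Culture supernatant mixed with 2% azocasein in 1 M Tris–HCl pH 8.0 for 15 min at 37 °C. Reaction stopped with 10% TCA, centrifuged, NaOH added, read at OD440.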

Pseudomonas aeruginosa [8] = test: Anti-virulence effect in Pseudomonas aeruginosa PAO1 assessed as inhibition of EPS production at 25 ug/ml; assay type: functional; set-up: scale not given: the % may be the effect or the level left; settings: dose 25 µg/ml
How it was run: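 PAO1 grown with compound (6.25–25 μg mL−1) in 24-well plates for 24 h at 37 °C and 180 rpm; DMSO and RSV (25 μg mL−1) as controls. Biofilms washed with water, then treated with 0.9% NaCl, 5% phenol and 0.2% hydrazine sulfate. Held 1 h in the dark, read at OD490. Three independent experiments.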

Pseudomonas aeruginosa [9] = test: Inhibition of rhamnolipid production in Pseudomonas aeruginosa PAO1 at 1/2 times MIC by orcinol method; assay type: functional
How it was run: (§1)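 Overnight PAO1 diluted 1:100 into LB with compound, 37 °C, 180 rpm; DMSO control. Supernatant (100 μL) mixed with 900 μL 0.19% orcinol in 53% H2SO4, heated 30 min at 80 °C, cooled, read at 421 nm.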

Pseudomonas aeruginosa [10] = test: Inhibition of biofilm formation in Pseudomonas aeruginosa PAO1 at 1/2 times MIC incubated for 24 hrs crystal violet staining based SEM assay; assay type: functional
Pseudomonas aeruginosa [11] = test: Inhibition of rhamnolipid production in Pseudomonas aeruginosa PAO1 at 1/4 times MIC by orcinol method; assay type: functional; how it was run: as §1
[12] = Inhibition of quorum sensing system in Chromobacterium violaceum CV026
How it was run: (§2)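 Plate screen. CV026 grown overnight in LB with 50 μg ml−1 kanamycin; 15 μl seeded into 15 ml LB agar (1.0% agarose) containing 20 μM C4-HSL. PAO1 plates run in parallel. Test colonies inoculated by toothpick, incubated overnight at 37 °C. Ring of colourless viable cells around the colony scored as inhibition.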

Pseudomonas aeruginosa [13] = test: Inhibition of rhamnolipid production in Pseudomonas aeruginosa PAO1 at 1/2 to 1/4 times MIC by orcinol method; assay type: functional, organism-based; how it was run: as §1
[14] = Inhibition of quorum sensing system in Pseudomonas aeruginosa PAO1; how it was run: as §2
Pseudomonas aeruginosa [15] = test: Antibacterial activity against Pseudomonas aeruginosa PAO1 by serial dilution method; assay type: functional
How it was run: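 PAO1 in LB, 37 °C. MIC by CLSI 2-fold serial dilution in Mueller–Hinton broth, inoculum 1–5 × 10^5 CFU mL−1, DMSO stocks. Growth curves: overnight culture diluted to OD600 = 0.05, subcultured to mid-log, rediluted to OD600 = 0.05, 3 mL with compound; OD620 read at 1, 3, 5, 7, 9, 11 and 24 h at 37 °C; DMSO negative control.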

Row | SMILES | inhibition at 25 µg/mL (Pseudomonas aeruginosa [1]) | inhibition (Pseudomonas aeruginosa [2]) | Activity (Pseudomonas aeruginosa [3]) | Activity (Pseudomonas aeruginosa [4]) | inhibition (INH) (Pseudomonas aeruginosa [5]) | Activity (Pseudomonas aeruginosa [6]) | Activity (Pseudomonas aeruginosa [7]) | Activity (Pseudomonas aeruginosa [8]) | inhibition (INH) (Pseudomonas aeruginosa [9]) | inhibition (INH) (Pseudomonas aeruginosa [10]) | inhibition (INH) (Pseudomonas aeruginosa [11]) | inhibition [12] | inhibition (Pseudomonas aeruginosa [13]) | inhibition [14] | inhibition (Pseudomonas aeruginosa [5]) | MIC (Pseudomonas aeruginosa [15])
1 | Oc1ccc(/C=C/c2cc(O)cc(O)c2)cc1 [RESVERATROL] | 55% | Dose-dependent-effect | 12% | 26% | 38% | 47% | 26% | 22% | – | – | – | – | – | – | – | –
2 | COc1ccc2[nH]cc(Cc3ccccc3C#N)c2c1 | – | Dose-dependent-effect | – | – | – | – | – | – | 44% | 7% | 30% | Active; Showed Higher Activity | Active | Active; Strong Inhibition Observed | Active; Showed Higher Activity Than Positive Control Rsv | 6 µg/mL (≈ 22.9 µM)
